Source: ChEMBL document CHEMBL1141617, “Synthesis and evaluation of antitumoral activity of ester and amide derivatives of 2-arylamino-6-trifluoromethyl-3-pyridinecarboxylic acids” (2008)
One block for each molecule: values may come before it.

What was measured:
Assay type in all cases: functional
IGROV-1 = assay: Growth inhibition of human IGROV1 cells
How it was run: (§1)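 NCI 60 human tumour cell line panel grown in RPMI1640 with 5% fetal calf serum and 2 mM L-glutamine. Cells seeded at a density set by each line's growth characteristics and preincubated 24 h. Compounds added in DMSO at 10^-4 to 10^-8 M (five 10-fold dilutions) and left 48 h continuously. Growth read by sulforhodamine B protein stain. GI50 is the molar concentration giving 50% net growth inhibition.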

SNB-75 = assay: Growth inhibition of human SNB75 cells; how it was run: as §1
HOP-92 = assay: Growth inhibition of human HOP92 cells; details: for TGI: read-out: Log TGI (converted); how it was run: as §1
OVCAR-3 = assay: Growth inhibition of human OVCAR-3 cells; how it was run: as §1
LOX IMVI = assay: Growth inhibition of human LOXIMVI cells; how it was run: as §1
SK-MEL-5 = assay: Growth inhibition of human SK-MEL5 cells; how it was run: as §1
HL-60 = assay: Growth inhibition of human HL60 cells; details: for TGI: read-out: Log TGI (converted); how it was run: as §1
SR = assay: Growth inhibition of human SR cells; details: for TGI: read-out: Log TGI (converted); how it was run: as §1
EKVX = assay: Growth inhibition of human EKVX cells; how it was run: as §1
COLO 205 = assay: Growth inhibition of human COLO205 cells; how it was run: as §1
HCT-15 = assay: Growth inhibition of human HCT15 cells; how it was run: as §1
KM12 = assay: Growth inhibition of human KM12 cells; how it was run: as §1
U-251 = assay: Growth inhibition of human U251 cells; how it was run: as §1
Malme-3M = assay: Growth inhibition of human MALME3M cells; how it was run: as §1
SK-OV-3 = assay: Growth inhibition of human SKOV3 cells; how it was run: as §1
A498 = assay: Growth inhibition of human A498 cells; how it was run: as §1
ACHN = assay: Growth inhibition of human ACHN cells; how it was run: as §1
MDA-MB-231 = assay: Growth inhibition of human MDA-MB-231 cells; details: for TGI: read-out: Log TGI (converted); how it was run: as §1
MCF7 = assay: Growth inhibition of human MCF7 cells; how it was run: as §1
K562 = assay: Growth inhibition of human K562 cells; how it was run: as §1
MOLT-4 = assay: Growth inhibition of human MOLT4 cells; how it was run: as §1
RPMI-8226 = assay: Growth inhibition of human RPMI8226 cells; how it was run: as §1
SF-295 = assay: Growth inhibition of human SF295 cells; how it was run: as §1
CAKI-1 = assay: Growth inhibition of human CAKI1 cells; how it was run: as §1
UO-31 = assay: Growth inhibition of human UO31 cells; how it was run: as §1

SMILES: Cc1cc(Cl)ccc1Nc1nc(C(F)(F)F)ccc1C(=O)N1CCN(c2cccc(Cl)c2)CC1
GI50 (IGROV-1): 1780 nM
GI50 (SNB-75): 1120 nM

SMILES: Cc1cc(Cl)ccc1Nc1nc(C(F)(F)F)ccc1C(=O)Nc1cccc(C(F)(F)F)c1
GI50 (LOX IMVI): 2820 nM
TGI (LOX IMVI; read-out: Log TGI (converted)): 8510 nM
GI50 (SK-MEL-5): 2820 nM
TGI (SK-MEL-5; read-out: Log TGI (converted)): 9330 nM
GI50 (HOP-92): 2190 nM
TGI (HOP-92): 8130 nM
GI50 (HL-60): 2040 nM
TGI (HL-60): 4680 nM
GI50 (SR): 2570 nM
TGI (SR): 8320 nM
GI50 (EKVX): 1860 nM
GI50 (COLO 205): 2510 nM
TGI (COLO 205; read-out: Log TGI (converted)): 6170 nM
GI50 (HCT-15): 2570 nM
TGI (HCT-15; read-out: Log TGI (converted)): 7410 nM
GI50 (KM12): 2090 nM
GI50 (U-251): 3020 nM
TGI (U-251; read-out: Log TGI (converted)): 9770 nM
GI50 (Malme-3M): 2000 nM
TGI (Malme-3M; read-out: Log TGI (converted)): 9120 nM
GI50 (SK-OV-3): 2450 nM
GI50 (A498): 2820 nM
TGI (A498; read-out: Log TGI (converted)): 7410 nM
GI50 (ACHN): 2750 nM
TGI (ACHN; read-out: Log TGI (converted)): 8910 nM
GI50 (MDA-MB-231): 2040 nM
TGI (MDA-MB-231): 8130 nM
GI50 (MCF7): 2290 nM
TGI (MCF7; read-out: Log TGI (converted)): 7760 nM

SMILES: Cc1ccc(Cl)cc1Nc1nc(C(F)(F)F)ccc1C(=O)N1CCN(c2cccc(Cl)c2)CC1
GI50 (SR): 2750 nM

Second part, led by results:

GI50 (OVCAR-3): 2570 nM
SMILES: Cc1ccc(Cl)cc1Nc1nc(C(F)(F)F)ccc1C(=O)Oc1ccc(Cl)cc1
GI50 (HOP-92): 1910 nM
TGI (OVCAR-3; read-out: Log TGI (converted)): 8910 nM

GI50 (K562): 2400 nM
GI50 (MOLT-4): 1550 nM
GI50 (HL-60): 2400 nM
GI50 (MDA-MB-231): 1660 nM
GI50 (RPMI-8226): 2090 nM
GI50 (MCF7): 2400 nM
SMILES: COc1ccc(NC(=O)c2ccc(C(F)(F)F)nc2Nc2ccc(Cl)cc2C)cc1Cl
TGI (MOLT-4; read-out: Log TGI (converted)): 4900 nM
TGI (HL-60): 5370 nM
GI50 (SR): 1700 nM
TGI (SR): 6460 nM
TGI (MDA-MB-231): 6760 nM
TGI (RPMI-8226; read-out: Log TGI (converted)): 4900 nM
GI50 (SF-295): 2340 nM

GI50 (SK-MEL-5): 955 nM
SMILES: COc1ccc(N2CCN(C(=O)c3ccc(C(F)(F)F)nc3Nc3cc(Cl)ccc3C)CC2)cc1
GI50 (HOP-92): 1480 nM
TGI (HOP-92): 7940 nM
GI50 (IGROV-1): 51.3 nM
GI50 (CAKI-1): 1380 nM
GI50 (UO-31): 1700 nM
